From ChEMBL document CHEMBL1145909, “Optically active mexiletine analogues as stereoselective blockers of voltage-gated Na(+) channels” (J Med Chem, 2003)

Experiments:
[1] = Half-maximal concentration producing a phasic block (cumulative sodium current reduction at 10 HZ stimulation frequency) in Rana esculenta muscle; type: functional, tissue-based, Muscle tissue
In short: (§1)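 Three-vaseline-gap voltage clamp on single fibers microdissected from the ventral branch of Rana esculenta semitendinosus. After 10 min equilibration, Na⁺ currents recorded at 10 °C from a holding potential of -100 mV. Compounds diluted daily from stocks in physiological/external solution, DMSO at most 0.2%. IC50 from a nonlinear least-squares fit of concentration-response curves; data as mean ± SEM.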

[2] = Half-maximal concentration producing a tonic block (blocking sodium channels at resting conditions during infrequent depolarizing pulses) in Rana esculenta muscle; type: functional, tissue-based, Muscle tissue; in short: as §1
Pelophylax lessonae [3] = test: Ratio of the concentrations of tonic block to that of phasic block; type: functional
Pelophylax lessonae [4] = test: Relative potency producing phasic block, relative to mexileitine

Structure (SMILES)	IC50 [1] [µM]	IC50 [2] [µM]	Ratio (Pelophylax lessonae [3])	Relative potency (Pelophylax lessonae [4])
Cc1cccc(C)c1OCC(C)N (stereo unspecified) [MEXILETINE]	29	83	3	–
Cc1cccc(C)c1OC[C@@H](C)N [(R)-MEXILETINE]	23	54	2	1
Cc1cccc(C)c1OC[C@H](C)N [(S)-MEXILETINE]	27	114	4	1
